The nature of test [1]: Antiproliferative activity against human MDA468 cells after 3 days by MTS assay. The following applies: MDA-MB-468, 72 h. The test is classed as functional, cell-based. Put shortly: (§1)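 Cells seeded in 96-well plates for 24 h, then treated with vehicle or a range of compound doses for 3 days. Viable cell density read by MTS assay. IC50 taken from plots of percent inhibition versus vehicle control.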
A general note: Tetrazolium assays rely on reduction of a dye to a coloured formazan, in cell work by metabolically active cells.

The test system of test [2] is LNCaP. The test can be described thus: Antiproliferative activity against human LNCAP cells after 3 days by MTS assay. The following applies: 72 h. The test is classed as functional, cell-based. Put shortly: as §1
For test [3], the target named is Serine/threonine-protein kinase mTOR (Homo sapiens, UniProt P42345). The test can be described thus: Inhibition of FKBP12-independent human recombinant mTOR expressed in HEK293 cells using His6-S6K1 as a substrate by DELFIA assay. Type of test: cell-based. The method in brief:
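Recombinant mTOR kinase activity measured with no FKBP12 present, with vehicle or a range of compound doses. IC50 derived by plotting percent inhibition relative to control.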

Structures are written as SMILES.

Usually IC50 stands for the point on the concentration scale where inhibition reaches its midpoint. For `CC[C@@H]1/C=C/C=C/C=C(\C)[C@@H](OC)C[C@@H]2CC[C@@H](C)[C@@](O)(O2)C(=O)C(=O)N2CCCC[C@H]2C(=O)O[C@H]([C@H](C)C[C@@H]2CC[C@@H](OC(=O)C(C)(CO)CO)[C@H](OC)C2)CC(=O)[C@H](C)/C=C(\C)[C@@H](O)[C@@H](OC)C(=O)[C@H](C)C1` [HOMOTEMSIROLIMUS B], the IC50 came out at 5 nM in test [1], 13 nM in test [2] and 2500 nM in test [3].
For the compound `CC[C@@H]1CC[C@H]2C[C@H](OC)/C(C)=C/C=C/C=C/[C@@H](C)C[C@@H](C)C(=O)[C@H](OC)[C@H](O)/C(C)=C/[C@@H](C)C(=O)C[C@@H]([C@H](C)C[C@@H]3CC[C@@H](OC(=O)C(C)(CO)CO)[C@H](OC)C3)OC(=O)[C@@H]3CCCCN3C(=O)C(=O)[C@]1(O)O2` [HOMOTEMSIROLIMUS A], the IC50 was found to be 1 nM in test [1], 2.5 nM in test [2] and 1800 nM in test [3].
As for `CO[C@H]1C[C@@H]2CC[C@@H](C)[C@@](O)(O2)C(=O)C(=O)N2CCCC[C@H]2C(=O)O[C@H]([C@H](C)C[C@@H]2CC[C@@H](OC(=O)C(C)(CO)CO)[C@H](OC)C2)CC(=O)[C@H](C)/C=C(\C)[C@@H](O)[C@@H](OC)C(=O)[C@H](C)C[C@H](C)/C=C/C=C/C=C/1C` [TEMSIROLIMUS], the figures for the half-inhibitory concentration (IC50) in test [1], in test [2] and in test [3] were 8 nM, 0.5 nM and 1760 nM, respectively.
For `CC[C@@H]1/C=C(\C)[C@@H](O)[C@@H](OC)C(=O)[C@H](C)C[C@H](C)/C=C/C=C/C=C(\C)[C@@H](OC)C[C@@H]2CC[C@@H](C)[C@@](O)(O2)C(=O)C(=O)N2CCCC[C@H]2C(=O)O[C@H]([C@H](C)C[C@@H]2CC[C@@H](OC(=O)C(C)(CO)CO)[C@H](OC)C2)CC1=O` [HOMOTEMSIROLIMUS C], in that order: 5 nM, 8 nM and 2100 nM.

The values above are taken from ChEMBL document CHEMBL1772963, “Isolation and structure of homotemsirolimuses A, B, and C” (J Nat Prod, 2011).
